# Paper PMC2773842 (Cellular and Molecular Life Sciences: CMLS, 2006)
# Experiments:
# chip-bound C-peptide = target: T1, chip-bound C-peptide (Homo sapiens, UniProt P01308); test: SPR binding of C-peptide in solution to chip-bound C-peptide
# T1 sequence (P01308 57-87 limits assumed): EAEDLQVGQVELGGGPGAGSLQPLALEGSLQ
# Method in brief: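 Peptide was immobilised on the sensor chip by surface thiol coupling via the C-terminus (up to 5000 RU) or amine coupling via the N-terminus (up to 1000 RU). The same peptide was run as analyte at 20 µl/min, diluted from a 600 µM stock in H2O/HCl pH 5. Running buffers spanned pH 3–7 (citrate, bis-Tris or Tris/HCl, 10 mM) with 100 mM NaCl and 0.005% SP20.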
# [1] = target: insulin-insulin interactions (chip-bound insulin) (Homo sapiens, UniProt P01308); type: binding; conditions: peptide mixed with insulin analyte
# insulin-insulin interactions (chip-bound insulin), sequence (P01308 25-54 limits assumed): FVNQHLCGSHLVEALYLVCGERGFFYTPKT
# insulin-insulin interactions (chip-bound insulin), sequence (P01308 90-110 limits assumed): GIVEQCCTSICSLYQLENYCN
# Method in brief: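 Biacore SPR with insulin immobilized either C-terminally (surface thiol coupling, up to 5000 RU) or N-terminally (amine coupling, up to 1000 RU). Test peptide was premixed with insulin analyte at 1, 5, 10 and 20 µM and flowed at 20 µl/min. Running buffer was 10 mM Na citrate pH 5 with 100 mM NaCl and 0.005% SP20. Curves are averages of three runs after blank subtraction.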
# insulin hexamer = insulin hexamer (Homo sapiens, UniProt P01308); test: ESI-MS analysis of insulin oligomer states in insulin/C-peptide mixtures
# insulin hexamer, sequence (P01308 25-54 limits assumed): as the sequence (P01308 25-54 limits assumed) above
substance,measurement,setting,value
C-peptide,binding of C-peptide in solution to chip-bound C-peptide,chip-bound C-peptide,no evidence for such binding
same,effect on rate of dissociation in insulin-insulin SPR,[1],slightly reduce the rate of dissociation
same,effects on insulin in ESI-MS compared with scrambled C-peptide,insulin hexamer; at low peptide concentrations,slightly more effects on insulin than scrambled C-peptide
same,insulin hexamer signals in ESI mass spectra,"insulin hexamer; nano-ESI-MS, pH 5, insulin 30 µM and C-peptide 30 µM (1:1)",markedly decreased from their level in insulin solutions to an absence in insulin-C-peptide mixtures
